In assay [1] the target is Interleukin-1 receptor-associated kinase 4 (Homo sapiens) (UniProt Q9NWZ3). In words: Inhibition of IRAK4 (unknown origin) assessed as remaining activity at 1 uM by Kinome scan method relative to control.
Assay [2] has as its target Ribosomal protein S6 kinase alpha-5 (Homo sapiens) (UniProt O75582). In words: Inhibition of C-terminal kinase domain RPS6KA5 (unknown origin) assessed as remaining activity at 1 uM by Kinome scan method relative to control. The method in brief: (§1)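 Active-site-dependent competition-binding (KINOMEscan) panel of 468 kinases, test compound at 1 μM (from a 10 mM DMSO stock). Read-out is ctrl% = (test signal − positive control signal)/(negative control signal − positive control signal) × 100. DMSO is the negative control (100%) and a control compound is the positive control (0%). Lower ctrl% means tighter binding.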

For assay [3], the target named is Macrophage colony-stimulating factor 1 receptor (Homo sapiens) (UniProt P07333). Put plainly: Inhibition of CSF1R (unknown origin) assessed as remaining activity at 1 uM by Kinome scan method relative to control. The method in brief: (§2)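 Active-site-dependent competition-binding profiling (KINOMEscan) at 1 μM against a 468-kinase panel; compound supplied from a 10 mM DMSO stock. Read-out is ctrl% = (test signal − positive control signal)/(negative control signal − positive control signal) × 100. DMSO is the negative control (100%) and a control compound the positive control (0%). Lower ctrl% means tighter binding.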

The target in assay [4] is Serine/threonine-protein kinase LATS1 (Homo sapiens) (UniProt O95835). In words: Inhibition of LATS1 (unknown origin) assessed as remaining activity at 1 uM by Kinome scan method relative to control.
For assay [5], the target named is T1, Serine/threonine-protein kinase 3 (Homo sapiens, UniProt Q13188).
T1 sequence (Q13188 whole entry): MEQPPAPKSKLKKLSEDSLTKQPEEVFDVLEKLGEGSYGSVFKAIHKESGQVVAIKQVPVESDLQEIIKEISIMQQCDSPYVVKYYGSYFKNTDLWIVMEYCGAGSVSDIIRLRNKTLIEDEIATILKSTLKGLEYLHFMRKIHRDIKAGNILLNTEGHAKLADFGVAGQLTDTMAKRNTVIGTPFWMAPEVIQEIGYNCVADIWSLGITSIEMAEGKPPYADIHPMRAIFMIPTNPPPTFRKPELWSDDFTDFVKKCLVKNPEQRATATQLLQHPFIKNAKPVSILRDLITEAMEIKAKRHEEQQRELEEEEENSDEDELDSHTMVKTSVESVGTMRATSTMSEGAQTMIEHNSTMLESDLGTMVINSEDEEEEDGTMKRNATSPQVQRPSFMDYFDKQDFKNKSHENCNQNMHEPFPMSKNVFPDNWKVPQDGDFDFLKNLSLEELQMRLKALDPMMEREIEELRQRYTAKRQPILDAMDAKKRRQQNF
In words: Inhibition of recombinant His-tagged full-length MST2 (unknown origin) expressing in Escherichia coli assessed as MOB1a phosphorylation level incubated for 30 min in the presence of 300 uM ATP by immunoblot analysis.

The target of assay [6] is Phosphatidylinositol 4,5-bisphosphate 3-kinase catalytic subunit alpha isoform (Homo sapiens, UniProt P42336, H1047L). Put plainly: Binding affinity to PIK3CA H1047L mutant (unknown origin) assessed as dissociation constant.
Sequence of Phosphatidylinositol 4,5-bisphosphate 3-kinase catalytic subunit alpha isoform (P42336 whole entry H1047L, the tested form may be a part, canonical isoform): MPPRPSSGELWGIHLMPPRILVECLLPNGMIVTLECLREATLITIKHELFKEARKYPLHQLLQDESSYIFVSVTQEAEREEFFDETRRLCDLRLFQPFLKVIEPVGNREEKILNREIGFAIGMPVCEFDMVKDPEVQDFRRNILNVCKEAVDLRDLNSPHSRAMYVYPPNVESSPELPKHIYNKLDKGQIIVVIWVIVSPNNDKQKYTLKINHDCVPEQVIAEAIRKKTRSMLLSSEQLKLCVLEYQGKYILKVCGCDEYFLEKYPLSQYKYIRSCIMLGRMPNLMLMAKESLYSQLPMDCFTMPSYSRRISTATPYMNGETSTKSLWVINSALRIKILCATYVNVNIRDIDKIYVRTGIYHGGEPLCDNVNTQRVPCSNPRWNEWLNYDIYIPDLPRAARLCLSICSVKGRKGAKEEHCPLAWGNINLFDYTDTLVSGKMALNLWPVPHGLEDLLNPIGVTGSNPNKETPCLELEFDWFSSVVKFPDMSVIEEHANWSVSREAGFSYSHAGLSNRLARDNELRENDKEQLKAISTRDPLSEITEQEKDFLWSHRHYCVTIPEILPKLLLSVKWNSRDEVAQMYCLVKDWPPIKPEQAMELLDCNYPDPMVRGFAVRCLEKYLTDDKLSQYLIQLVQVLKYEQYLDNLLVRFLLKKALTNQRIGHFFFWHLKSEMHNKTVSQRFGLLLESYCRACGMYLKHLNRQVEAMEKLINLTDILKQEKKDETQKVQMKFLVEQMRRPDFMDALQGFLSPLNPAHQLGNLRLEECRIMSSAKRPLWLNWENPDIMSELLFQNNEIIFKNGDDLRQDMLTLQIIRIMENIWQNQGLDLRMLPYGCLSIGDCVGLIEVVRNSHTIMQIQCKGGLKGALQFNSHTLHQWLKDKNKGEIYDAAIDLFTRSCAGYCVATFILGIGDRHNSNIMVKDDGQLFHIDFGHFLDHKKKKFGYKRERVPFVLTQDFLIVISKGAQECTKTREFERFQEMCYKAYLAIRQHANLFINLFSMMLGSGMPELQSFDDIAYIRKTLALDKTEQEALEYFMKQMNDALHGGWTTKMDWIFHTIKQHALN
Assay [7] has as its target LIM domain kinase 1 (Homo sapiens) (UniProt P53667). Put plainly: Inhibition of LIMK1 (unknown origin) assessed as remaining activity at 1 uM by Kinome scan method relative to control.
Assay [8] addresses RAC-beta serine/threonine-protein kinase (Homo sapiens) (UniProt P31751). Put plainly: Inhibition of AKT2 (unknown origin) assessed as remaining activity at 1 uM by Kinome scan method relative to control. The method in brief:
as §1

Assay [9] concerns the target Serine/threonine-protein kinase TAO2 (Homo sapiens, UniProt Q9UL54). In words: Binding affinity to TAOK2 (unknown origin) assessed as dissociation constant.
Assay [10] concerns the target Mitogen-activated protein kinase kinase kinase kinase 5 (Homo sapiens) (UniProt Q9Y4K4). In words: Inhibition of MAP4K5 (unknown origin) assessed as remaining activity at 1 uM by Kinome scan method relative to control.
Assay [11] has as its target Tyrosine-protein kinase JAK2 (Homo sapiens) (UniProt O60674). Put plainly: Inhibition of JAK2 JH1 domain (unknown origin) assessed as remaining activity at 1 uM by Kinome scan method relative to control.
Assay [12] has as its target Cyclin-dependent kinase 8 (Homo sapiens) (UniProt P49336). Put plainly: Inhibition of CDK8 (unknown origin) assessed as remaining activity at 1 uM by Kinome scan method relative to control. In short, it runs like this: as §2
For assay [13], the system named is Receptor-type tyrosine-protein kinase FLT3 (Homo sapiens), P36888 [D835V]. Put plainly: Inhibition of FLT3 D835V mutant (unknown origin) assessed as remaining activity at 1 uM by Kinome scan method relative to control.
Assay [14] addresses Dual specificity protein kinase TTK (Homo sapiens) (UniProt P33981). In words: Inhibition of TTK (unknown origin) assessed as remaining activity at 1 uM by Kinome scan method relative to control.
Assay [15] addresses BDNF/NT-3 growth factors receptor (Homo sapiens) (UniProt Q16620). Put plainly: Inhibition of TRKB (unknown origin) assessed as remaining activity at 1 uM by Kinome scan method relative to control.
The target of assay [16] is T1, Serine/threonine-protein kinase 3. Put plainly: Inhibition of recombinant His-tagged full-length MST2 (unknown origin) expressing in Escherichia coli assessed as GST-tagged MOB1a phosphorylation level incubated for 30 mins by immunoblot analysis. On the technique in general: In western blotting, separated proteins are transferred to a membrane and probed.
Assay [17] addresses Serine/threonine-protein kinase PLK4 (Homo sapiens) (UniProt O00444). Put plainly: Inhibition of PLK4 (unknown origin) assessed as remaining activity at 1 uM by Kinome scan method relative to control.
The target of another assay is Aurora kinase B (Homo sapiens, UniProt Q96GD4). In words: Binding affinity to AURKB (unknown origin) assessed as dissociation constant.
Sequence of Aurora kinase B (Q96GD4 whole entry): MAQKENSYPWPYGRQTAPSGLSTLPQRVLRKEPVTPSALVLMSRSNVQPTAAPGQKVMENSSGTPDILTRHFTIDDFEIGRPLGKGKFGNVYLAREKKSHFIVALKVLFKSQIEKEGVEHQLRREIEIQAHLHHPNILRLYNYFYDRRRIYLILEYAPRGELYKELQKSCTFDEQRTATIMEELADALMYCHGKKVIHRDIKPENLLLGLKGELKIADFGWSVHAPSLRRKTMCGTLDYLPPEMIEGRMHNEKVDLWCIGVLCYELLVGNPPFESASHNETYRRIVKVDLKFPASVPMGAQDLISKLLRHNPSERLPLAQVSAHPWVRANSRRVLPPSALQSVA
For a further assay, the system named is HepG2. Put plainly: Induction of apoptosis in human HepG2 cells overexpressing MST2 assessed as viable cells at 3 uM by annexinV staining (Rvb =84.2 %). The format is functional. The conditions noted are these: read-out: Activity.
Assay [18] has as its target Bone morphogenetic protein receptor type-1B (Homo sapiens) (UniProt O00238). Put plainly: Inhibition of BMPR1B (unknown origin) assessed as remaining activity at 1 uM by Kinome scan method relative to control. The method in brief: as §1
The target of assay [19] is Cyclin-dependent kinase 19 (Homo sapiens) (UniProt Q9BWU1). Put plainly: Inhibition of CDK11 (unknown origin) assessed as remaining activity at 1 uM by Kinome scan method relative to control. In short, it runs like this:
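KINOMEscan active-site-dependent competition-binding panel of 468 kinases, compound at 1 μM from a DMSO stock. Result reported as ctrl% = (test signal − positive control signal)/(negative control signal − positive control signal) × 100. The negative control is DMSO (100%) and the positive control is a control compound (0%). Lower ctrl% means tighter binding.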

The target in assay [20] is Calcium/calmodulin-dependent protein kinase type II subunit delta (Homo sapiens) (UniProt Q13557). In words: Inhibition of CAMK2D (unknown origin) assessed as remaining activity at 1 uM by Kinome scan method relative to control. The method in brief: as §2
Sequence of Calcium/calmodulin-dependent protein kinase type II subunit delta (Homo sapiens) (Q13557 whole entry): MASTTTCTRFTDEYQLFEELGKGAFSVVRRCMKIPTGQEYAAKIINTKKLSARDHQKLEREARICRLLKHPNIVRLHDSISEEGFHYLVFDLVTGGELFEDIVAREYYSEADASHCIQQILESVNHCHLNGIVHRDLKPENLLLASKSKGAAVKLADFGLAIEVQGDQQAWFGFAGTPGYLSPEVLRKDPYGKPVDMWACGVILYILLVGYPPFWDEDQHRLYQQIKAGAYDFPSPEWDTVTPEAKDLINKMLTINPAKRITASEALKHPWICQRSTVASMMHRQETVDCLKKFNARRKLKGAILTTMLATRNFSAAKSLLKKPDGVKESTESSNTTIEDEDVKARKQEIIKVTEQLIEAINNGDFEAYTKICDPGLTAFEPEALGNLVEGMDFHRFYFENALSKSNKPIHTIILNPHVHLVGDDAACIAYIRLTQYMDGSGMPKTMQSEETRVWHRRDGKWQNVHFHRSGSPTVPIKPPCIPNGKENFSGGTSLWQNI
The target of assay [21] is Ephrin type-B receptor 4 (Homo sapiens) (UniProt P54760). Put plainly: Inhibition of EPHB4 (unknown origin) assessed as remaining activity at 1 uM by Kinome scan method relative to control.

Sequence of LIM domain kinase 1 (Homo sapiens) (P53667 whole entry, looked up, the tested form may be a part): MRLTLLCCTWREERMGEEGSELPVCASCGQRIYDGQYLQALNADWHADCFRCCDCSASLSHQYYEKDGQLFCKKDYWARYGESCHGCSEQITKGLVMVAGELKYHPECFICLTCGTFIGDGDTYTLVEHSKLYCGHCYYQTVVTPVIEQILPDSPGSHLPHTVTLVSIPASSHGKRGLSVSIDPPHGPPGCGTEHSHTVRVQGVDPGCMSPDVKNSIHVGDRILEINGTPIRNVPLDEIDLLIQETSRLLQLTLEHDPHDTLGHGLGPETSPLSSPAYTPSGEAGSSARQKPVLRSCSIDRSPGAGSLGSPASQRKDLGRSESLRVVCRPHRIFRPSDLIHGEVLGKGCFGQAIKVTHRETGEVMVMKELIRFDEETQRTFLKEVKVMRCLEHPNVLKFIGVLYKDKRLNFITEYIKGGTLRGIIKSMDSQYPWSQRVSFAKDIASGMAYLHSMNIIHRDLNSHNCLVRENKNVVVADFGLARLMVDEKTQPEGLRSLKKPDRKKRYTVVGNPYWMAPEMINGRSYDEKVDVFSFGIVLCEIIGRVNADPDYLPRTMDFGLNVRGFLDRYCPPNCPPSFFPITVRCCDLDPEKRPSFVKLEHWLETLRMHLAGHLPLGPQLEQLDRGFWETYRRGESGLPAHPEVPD
Sequence of Ribosomal protein S6 kinase alpha-5 (Homo sapiens) (O75582 whole entry, looked up, the tested form may be a part): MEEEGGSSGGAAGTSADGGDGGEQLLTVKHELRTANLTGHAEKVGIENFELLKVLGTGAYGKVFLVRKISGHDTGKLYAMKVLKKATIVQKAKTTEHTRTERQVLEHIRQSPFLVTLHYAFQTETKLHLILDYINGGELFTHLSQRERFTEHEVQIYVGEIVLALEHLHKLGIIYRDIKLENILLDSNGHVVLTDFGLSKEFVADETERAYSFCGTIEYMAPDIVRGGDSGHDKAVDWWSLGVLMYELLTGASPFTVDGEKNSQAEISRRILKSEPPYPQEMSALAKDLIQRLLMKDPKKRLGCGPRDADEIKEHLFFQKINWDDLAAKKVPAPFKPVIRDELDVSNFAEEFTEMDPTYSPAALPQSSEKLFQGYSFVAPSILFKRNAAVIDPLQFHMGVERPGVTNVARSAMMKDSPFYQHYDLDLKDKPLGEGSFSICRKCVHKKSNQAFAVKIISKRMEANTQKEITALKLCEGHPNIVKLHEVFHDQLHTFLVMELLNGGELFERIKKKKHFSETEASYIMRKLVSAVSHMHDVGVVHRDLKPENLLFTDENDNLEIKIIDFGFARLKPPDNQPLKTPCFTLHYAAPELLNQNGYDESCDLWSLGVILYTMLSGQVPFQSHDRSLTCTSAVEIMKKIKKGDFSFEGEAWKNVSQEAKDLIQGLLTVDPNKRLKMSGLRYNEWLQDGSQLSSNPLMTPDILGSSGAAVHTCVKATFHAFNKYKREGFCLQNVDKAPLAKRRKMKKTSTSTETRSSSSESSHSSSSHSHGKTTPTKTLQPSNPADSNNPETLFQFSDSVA
Sequence of RAC-beta serine/threonine-protein kinase (Homo sapiens) (P31751 whole entry): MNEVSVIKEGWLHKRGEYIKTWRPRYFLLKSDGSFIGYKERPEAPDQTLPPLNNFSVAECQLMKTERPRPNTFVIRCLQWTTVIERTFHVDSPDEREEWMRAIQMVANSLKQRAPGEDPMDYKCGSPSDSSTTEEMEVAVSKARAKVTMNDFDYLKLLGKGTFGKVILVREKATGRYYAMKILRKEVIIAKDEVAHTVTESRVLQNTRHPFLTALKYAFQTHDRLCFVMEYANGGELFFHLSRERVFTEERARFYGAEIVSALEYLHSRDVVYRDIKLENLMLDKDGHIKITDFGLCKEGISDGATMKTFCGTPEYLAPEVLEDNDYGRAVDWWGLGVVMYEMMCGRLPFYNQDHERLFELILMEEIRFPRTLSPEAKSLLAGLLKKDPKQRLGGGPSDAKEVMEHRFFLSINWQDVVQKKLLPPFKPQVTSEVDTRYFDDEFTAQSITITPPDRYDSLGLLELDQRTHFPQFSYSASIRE
Sequence of Cyclin-dependent kinase 19 (Homo sapiens) (Q9BWU1 whole entry): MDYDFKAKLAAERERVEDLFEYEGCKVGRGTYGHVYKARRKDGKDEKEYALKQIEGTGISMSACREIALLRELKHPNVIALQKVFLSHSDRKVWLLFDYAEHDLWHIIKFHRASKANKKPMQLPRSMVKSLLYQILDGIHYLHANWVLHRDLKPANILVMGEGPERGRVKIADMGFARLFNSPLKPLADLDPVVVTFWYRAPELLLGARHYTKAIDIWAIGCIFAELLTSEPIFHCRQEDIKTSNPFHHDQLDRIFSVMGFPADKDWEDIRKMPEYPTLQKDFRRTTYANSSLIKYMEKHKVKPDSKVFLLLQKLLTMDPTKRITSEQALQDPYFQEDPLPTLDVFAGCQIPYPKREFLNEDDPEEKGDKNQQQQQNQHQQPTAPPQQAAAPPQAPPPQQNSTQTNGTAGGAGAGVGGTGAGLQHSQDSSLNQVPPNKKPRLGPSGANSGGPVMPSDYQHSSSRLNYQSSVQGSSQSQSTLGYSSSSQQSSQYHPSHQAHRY
Sequence of Bone morphogenetic protein receptor type-1B (Homo sapiens) (O00238 whole entry): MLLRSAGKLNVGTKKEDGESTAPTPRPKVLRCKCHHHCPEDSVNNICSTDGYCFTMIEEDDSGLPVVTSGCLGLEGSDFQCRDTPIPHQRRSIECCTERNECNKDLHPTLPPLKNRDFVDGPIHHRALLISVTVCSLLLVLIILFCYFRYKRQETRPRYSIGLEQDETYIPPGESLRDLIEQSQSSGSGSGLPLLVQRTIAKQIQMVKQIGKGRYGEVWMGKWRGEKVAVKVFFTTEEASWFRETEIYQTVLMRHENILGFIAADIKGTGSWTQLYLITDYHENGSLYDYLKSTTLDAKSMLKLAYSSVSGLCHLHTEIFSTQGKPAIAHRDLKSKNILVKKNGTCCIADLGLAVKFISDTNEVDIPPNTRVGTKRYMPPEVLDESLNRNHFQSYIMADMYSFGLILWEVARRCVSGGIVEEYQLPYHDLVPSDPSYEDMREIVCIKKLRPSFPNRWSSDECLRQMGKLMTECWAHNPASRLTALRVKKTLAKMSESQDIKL

Take `CN1C(=O)c2sccc2N(C)c2nc(Nc3ccc(S(N)(=O)=O)cc3)ncc21`: the Activity in assay [1] was 100%; in [2], 81%; in assay [3] it was 86%; in assay [4] it was 100%; in assay [7] it was 96%; in assay [8], 100%. The Activity in assay [10] is 100%; in assay [11], 15%; in assay [12], 94%; in assay [13], 18%; in [14], 99%; in [15] it was 35%. The Activity came to 14% in [17]; 26% in assay [18]; 95% in assay [19]; 100% in assay [20]; 61% in [21]. Also, the IC50 is 1500 nM in assay [5] and 38.2 nM in [16]. Besides, the Kd in assay [6] stood at 34 nM; in assay [9] it was 100 nM; on Aurora kinase B, 40 nM. For the same molecule, the viability at 3 µM in the assay with HepG2 was 93.1%.

Broadly, the IC50 is the concentration needed to halve the response being measured. A word on the Kd: it is a measure of binding affinity in units of concentration.

(Values after ChEMBL document CHEMBL5705905, “Pharmacological targeting of kinases MST1 and MST2 augments tissue repair and regeneration” (Sci Transl Med, 2016).)
